{
  "source": "paper PMC6437231",
  "about": "(Diabetes Therapy, 2019)",
  "key": {"[1]": {"assay_type": "in vivo, human", "conditions": "final two-compartment model", "in_short": "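Plasma semaglutide (LC–MS/MS) from 353 subjects in 9 trials with s.c. and i.v. dosing. Mixed-effects two-compartment model with first-order absorption and elimination; i.v. doses treated as a central bolus. Log-normal inter-individual variability on ka, CL, Q, Vc and Vp; (weight/85 kg) exponent on CL, Q, Vc and Vp; product strength (1, 1.34, 3, 10 mg/mL) on ka. Covariates kept at 10% alpha; CWRES >6 excluded; log-additive residual error.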"}, "[2]": {"assay_type": "in vivo, human", "conditions": "one-compartment model, 7 multiple-dose trials, s.c.", "in_short": "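Steady-state s.c. plasma data from seven multiple-dose trials, with dose escalation 0.25 > 0.5 > 1.0 mg (one trial to 1.5 mg). One-compartment mixed-effects model parameterised as CL/F, V/F and ka, each with inter-individual variability. […] Log-additive residual error; values with CWRES >6 excluded.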"}, "[3]": {"conditions": "ref [6], cited from earlier work"}, "plasma albumin": {"test_system": "plasma albumin", "conditions": "ref [5]; cited from earlier work"}, "[4]": {"conditions": "cited from earlier work"}, "[5]": {"conditions": "population PK model; ref [9]; cited from earlier work"}, "[6]": {"conditions": "s.c., trial 7 drug product strength"}, "[7]": {"conditions": "one-compartment model from phase 3a trials"}},
  "data": [
    {"molecule": "CC[C@H](C)[C@H](NC(=O)[C@H](Cc1ccccc1)NC(=O)[C@H](CCC(=O)O)NC(=O)[C@H](CCCCNC(=O)COCCOCCNC(=O)COCCOCCNC(=O)CC[C@H](NC(=O)CCCCCCCCCCCCCCCCC(=O)O)C(=O)O)NC(=O)[C@H](C)NC(=O)[C@H](C)NC(=O)[C@H](CCC(N)=O)NC(=O)CNC(=O)[C@H](CCC(=O)O)NC(=O)[C@H](CC(C)C)NC(=O)[C@H](Cc1ccc(O)cc1)NC(=O)[C@H](CO)NC(=O)[C@H](CO)NC(=O)[C@@H](NC(=O)[C@H](CC(=O)O)NC(=O)[C@H](CO)NC(=O)[C@@H](NC(=O)[C@H](Cc1ccccc1)NC(=O)[C@@H](NC(=O)CNC(=O)[C@H](CCC(=O)O)NC(=O)C(C)(C)NC(=O)[C@@H](N)Cc1cnc[nH]1)[C@@H](C)O)[C@@H](C)O)C(C)C)C(=O)N[C@@H](C)C(=O)N[C@@H](Cc1c[nH]c2ccccc12)C(=O)N[C@@H](CC(C)C)C(=O)N[C@H](C(=O)N[C@@H](CCCNC(=N)N)C(=O)NCC(=O)N[C@@H](CCCNC(=N)N)C(=O)NCC(=O)O)C(C)C", "note": "[semaglutide]", "values": [
      {"measurement": "Central volume (Vc)", "setting": "[1]; 9 trials, body weight 85 kg", "result": 3.59, "unit": "L"},
      {"measurement": "Peripheral volume (Vp)", "setting": "[1]; 9 trials, body weight 85 kg", "result": 4.10, "unit": "L"},
      {"measurement": "Higher CL in subjects with type 2 diabetes compared to healthy subjects", "setting": "[1]; 95% CI 9–16%", "result": 12, "unit": "%"},
      {"measurement": "Body weight effect on Vc and Vp", "setting": "[1]; exponent of (weight/85 kg)", "result": 0.923},
      {"measurement": "T2D effect on ka", "setting": "[1]; factor, T2D vs normoglycaemia", "result": 0.544},
      {"measurement": "Injection site effect on F", "setting": "[1]; factor, thigh vs abdomen", "result": 0.883},
      {"measurement": "Drug product strength effects on ka, 3 mg", "setting": "[1]; [6]", "result": 0.0526},
      {"measurement": "Drug product strength effects on ka, 10 mg", "setting": "[1]; [6]", "result": 0.139},
      {"measurement": "Bioavailability estimated by the final model", "setting": "[1]; s.c., 95% CI 0.80–0.90", "result": 85, "unit": "%"},
      {"measurement": "Lower bioavailability when using the thigh compared with the abdomen", "setting": "[1]; s.c., 95% CI 0.84–0.92", "result": 12, "unit": "%"},
      {"measurement": "Total volume of distribution (Vc + Vp)", "setting": "[1]; typical subject with T2D, 85 kg", "result": "approximately 8 L"},
      {"measurement": "Absorption rate constant (ka)", "setting": "[2]; 267 subjects", "result": 0.0296, "unit": "h⁻¹"},
      {"measurement": "Apparent clearance (CL/F), healthy volunteer with body weight of 85 kg", "setting": "[2]", "result": 0.0415, "unit": "L/h"},
      {"measurement": "CL/F for subject with T2D and body weight of 85 kg", "setting": "[3]; [7]", "result": 0.0478, "unit": "L/h"},
      {"measurement": "Total volume/F (V/F)", "setting": "[3]; [7]", "result": 12.2, "unit": "L"},
      {"measurement": "Inter-individual variability in clearance", "setting": "[3]; phase 3 analysis, CV", "result": 12.9, "unit": "%"},
      {"measurement": "Bound to plasma albumin", "setting": "plasma albumin", "result": "more than 99%"}
    ]},
    {"molecule": "liraglutide", "values": [
      {"measurement": "Elimination compared with semaglutide", "setting": "[4]; population PK model, ref [10]", "result": "much faster elimination"},
      {"measurement": "Bioavailability after administration in the thigh versus the abdomen", "setting": "[4]; ref [16]", "result": "slightly lower"}
    ]},
    {"molecule": "dulaglutide", "values": [
      {"measurement": "Greater CL compared to semaglutide", "setting": "[5]", "result": "approximately 50%"},
      {"measurement": "Interindividual variability, coefficient of variation (CV) for CL", "setting": "[5]", "result": 40.5, "unit": "%"},
      {"measurement": "Lower volume of distribution compared to semaglutide", "setting": "[5]", "result": 20, "unit": "%"},
      {"measurement": "Slower absorption compared to semaglutide", "setting": "[5]", "result": "approximately threefold"}
    ]}
  ]
}
